Assay results as given in ChEMBL document CHEMBL1122926, “Potential radiosensitizing agents. 7. 4(5)-Iodo-5(4)-nitroimidazole derivatives” (J Med Chem, 1985).

Legend:
[1] = Compound evaluated for the partition coefficient (PC); format: physicochemical; conditions: octanol/water
In short: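 Octanol/phosphate buffer (0.1 M, pH 7.4) partition, equal volumes, stirred 1 h at room temperature. Nitroimidazole concentration in each phase measured spectrophotometrically.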

[2] = Evaluated for sensitizer enhancement ratio determined by dividing the D0 value from the control radiation survival curve by the […] from the radiation survival curve in the presence at a concentration of 0.5 mM.; format: functional
In short: (§1)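 Hypoxic asynchronous V-79 monolayers in sealed containers (95% N2/5% CO2 purge) with drug present. Irradiated at room temperature by linear accelerator, 180 rad/min, 400–2400 rad, for full survival curves by colony formation. SER is the D0 of hypoxic control cells divided by the D0 of hypoxic drug-treated cells. Drug given at maximum nontoxic 2-h concentration, up to 1 mM.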

[3] = Compound evaluated in vitro for the dose required to kill 50% of chinese hamster cells measured by colony formation […]; format: functional; conditions: Cricetulus griseus, read-out: ED50 (the source's name)
In short: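 Chinese hamster V-79 cells, about 200 per dish, attached 2 h in MEM + 15% fetal calf serum. Exposed to a range of drug concentrations for 2 h at 37 °C, in air or hypoxia (95% N2/5% CO2 purge, 90 min). Drug then replaced by fresh medium, 6-day incubation, colonies stained with methylene blue and counted. ED50 read from concentration vs. percent survival graphs.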

[4] = Evaluated for sensitizer enhancement ratio determined by dividing the D0 value from the control radiation survival curve by the […] from the radiation survival curve in the presence at a concentration of 0.025 mM.; format: functional; in short: as §1
[5] = Evaluated for sensitizer enhancement ratio determined by dividing the D0 value from the control radiation survival curve by the […] from the radiation survival curve in the presence at a concentration of 0.05 mM.; format: functional; in short: as §1
[6] = Evaluated for sensitizer enhancement ratio determined by dividing the D0 value from the control radiation survival curve by the […] from the radiation survival curve in the presence at a concentration of 0.1 mM.; format: functional; in short: as §1
[7] = Evaluated for sensitizer enhancement ratio determined by dividing the D0 value from the control radiation survival curve by the […] from the radiation survival curve in the presence at a concentration of 0.25 mM.; format: functional; in short: as §1
[8] = Evaluated for sensitizer enhancement ratio determined by dividing the D0 value from the control radiation survival curve by the […] from the radiation survival curve in the presence at a concentration of 1.0 mM.; format: functional
In short: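 V-79 Chinese hamster asynchronous monolayers in MEM with 15% fetal calf serum. Cells made hypoxic in sealed containers purged with 95% N2/5% CO2 for 90 min, drug exposure 2 h. Irradiated at room temperature by linear accelerator at 180 rad/min, 400–2400 rad. Colonies counted after 6 days at 37 °C. SER = D0 of hypoxic controls / D0 of hypoxic drug-treated cells.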

[9] = Evaluated for sensitizer enhancement ratio determined by dividing the D0 value from the control radiation survival curve by the […] from the radiation survival curve in the presence at a concentration of 1.0 mM.

| Compound | PC [1] | EC50 [3] [µM] | Ratio [6] | further results |
| --- | --- | --- | --- | --- |
| Cn1cnc(I)c1[N+](=O)[O-] | 19.4 | 820 |  | Ratio [2]: 2.4 |
| CCOC(=O)Cn1cnc([N+](=O)[O-])c1I | 3.7 | 60 |  | Ratio [4]: 1.7 |
| Cn1cnc([N+](=O)[O-])c1I | 10.1 | 140 |  | Ratio [5]: 2.5 |
| O=C(Cn1cnc(I)c1[N+](=O)[O-])NCc1cccnc1 | 7.6 | 180 | 1.7 |  |
| O=C(Cn1cnc([N+](=O)[O-])c1I)NCc1cccnc1 | 2.9 | 650 |  | Ratio [7]: 1.5 |
| CCOC(=O)Cn1cnc(I)c1[N+](=O)[O-] | 8.6 | 180 | 1.8 |  |
| O=[N+]([O-])c1[nH]cnc1I | 1.9 | > 1000 |  | Ratio [8]: 1.1 |
| COCC(O)Cn1cnc([N+](=O)[O-])c1I (stereo not given) | 2.6 | 170 | 1.6 |  |
| O=C(Cn1cnc([N+](=O)[O-])c1I)NCc1ccc[n+]([O-])c1 | 0.04 | > 1000 |  | Ratio [9]: 1.2 |
| COCC(O)Cn1cnc(I)c1[N+](=O)[O-] (stereo not given) | 7.8 | 480 | 1.4 |  |
